# From ChEMBL document CHEMBL1800048, “Gambogic acid, a natural product inhibitor of Hsp90” (J Nat Prod, 2011)
# Activity calls are given as the source filed them. The calls are words filed in the database; no cut-off is given here.
# Key:
# [1] = Effect on [35S]His-tagged HRI stability in heme-deficient reticulocyte lysate assessed as loss of [35S]His-tagged HRI at 400 uM after 45 mins by SDS-PAGE and autoradiography
# [2] = Inhibition of Hsp90-mediated [35S]His-tagged HRI maturation in heme-deficient reticulocyte lysate at 400 uM after 45 mins by SDS-PAGE and autoradiography
# Summary of the method: (§1)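 [35S]His-tagged wild-type HRI was made by transcription-translation in reticulocyte lysate. Compound or 4% v/v DMSO was added at 20 min, followed by 10 min more. Samples were diluted into 7 volumes of heme-deficient lysate holding the same compound concentration; hemin-supplemented (20 µM) lysate was the reference. After 45 min, HRI was captured on Ni-NTA on ice for 1 h. Maturation was scored by mobility shift on SDS-PAGE and autoradiography.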
# [3] = biological target: Hsp90 co-chaperone Cdc37 (Homo sapiens) (UniProt Q16543); settings: 20 mM
# [4] = Inhibition of Hsp90-mediated [35S]His-tagged HRI maturation in heme-deficient reticulocyte lysate at 20 mM after 45 mins by SDS-PAGE and autoradiography
# Summary of the method: (§2)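 Wild-type [35S]His-tagged HRI made by coupled transcription-translation in reticulocyte lysate with [35S]methionine. Compound or DMSO (4% v/v) added after 20 min, then 10 min more. Sample diluted into 7 volumes of heme-deficient lysate (hemin 20 µM as reference) holding the same compound level, 45 min. HRI pulled down on NTA-Ni resin, 1 h on ice. SDS-PAGE and autoradiography; mobility shift and band densitometry as % of minus-heme control.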
# [5] = Effect on [35S]His-tagged HRI stability in heme-deficient reticulocyte lysate assessed as loss of [35S]His-tagged HRI at 20 mM after 45 mins by SDS-PAGE and autoradiography; summary of the method: as §2
# [6] = Effect on [35S]His-tagged HRI stability in heme-deficient reticulocyte lysate assessed as loss of [35S]His-tagged HRI at 80 uM after 45 mins by SDS-PAGE and autoradiography; summary of the method: as §2
# [7] = biological target: T1, Hsp90 co-chaperone Cdc37 (Homo sapiens) (UniProt Q16543); experiment: Inhibition of Cdc37 interaction with heme-regulated [35S]His-tagged eIF2alpha K199R mutant kinase in reticulocyte lysate assessed as coadsorbed Cdc37 at 80 uM after 40 mins by SDS-PAGE and Western blot analysis
# T1 sequence (whole entry): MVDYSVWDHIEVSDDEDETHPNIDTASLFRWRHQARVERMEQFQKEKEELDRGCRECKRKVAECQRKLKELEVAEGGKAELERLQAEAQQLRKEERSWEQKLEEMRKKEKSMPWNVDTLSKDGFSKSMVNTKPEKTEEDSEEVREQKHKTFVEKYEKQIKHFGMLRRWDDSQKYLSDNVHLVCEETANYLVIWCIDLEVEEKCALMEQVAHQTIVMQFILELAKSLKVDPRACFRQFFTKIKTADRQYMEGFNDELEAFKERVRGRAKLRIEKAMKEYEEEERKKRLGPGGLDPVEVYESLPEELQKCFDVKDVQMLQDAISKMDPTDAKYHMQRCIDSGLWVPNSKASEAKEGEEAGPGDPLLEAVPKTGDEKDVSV
# Summary of the method: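 His-tagged kinase-dead HRI K199R made by TnT in reticulocyte lysate with [35S]methionine. After 10 min of synthesis, compound or DMSO (4% v/v) added, then 40 min more. Immunoadsorbed with anti-His-tag antibody on anti-mouse-IgG agarose. Washed four times in 10 mM PIPES pH 7.2, 100 mM NaCl. Co-adsorbed Hsp90, Hsp70 and Cdc37 read by SDS-PAGE and Western blot; plasmid-free lysate as nonspecific control.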
# [8] = Inhibition of Hsp90-mediated [35S]His-tagged HRI maturation in heme-deficient reticulocyte lysate at 80 uM after 45 mins by SDS-PAGE and autoradiography; summary of the method: as §2
# SK-BR-3 = experiment: Antiproliferative activity against human SKBR3 cells assessed as inhibition of cell growth after 72 hrs by cell titer 96 assay; format: functional; settings: SK-BR-3, 72 h
# Summary of the method: (§3)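 Cells seeded at 2000/well and left to attach overnight. HeLa was grown in MEM with non-essential amino acids, 2 mM glutamine and 10% FBS. SkBr3 was grown in DMEM/F12 (1:1) with penicillin/streptomycin and 10% FBS. Varying compound concentrations or 1% DMSO vehicle were added for 72 h at 37 °C. Tetrazolium reagent was added for 1 h, then A490 read; viability expressed as % of DMSO wells.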
# HeLa = experiment: Antiproliferative activity against human HeLa cells assessed as inhibition of cell growth after 72 hrs by cell titer 96 assay; format: functional; summary of the method: as §3
# Heat shock protein HSP90 [9] = biological target: T2, Heat shock protein HSP90 (Homo sapiens, UniProt P07900+P08238); experiment: Inhibition of Hsp90 in human HeLa cells assessed as Akt degradation at 0.01 to 20 uM by Western blot analysis; format: cell-based
# Summary of the method: (§4)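 Cells (1×10^6 per dish) were attached overnight, then exposed to the compound for 36 h. […] Extracts (10 µg protein) were Western blotted for Her2, Akt, Raf-1, Hsp90 and Hsp70, with actin as loading control.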
# Heat shock protein HSP90 [10] = biological target: T2, Heat shock protein HSP90; experiment: Binding affinity to human full length Hsp90 expressed in insect Sf9 cells by SPR analysis
# Summary of the method: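 Full-length human Hsp90β from baculovirus-infected Sf9 cells was amine-coupled by EDC/NHS to a carboxyl SPR chip (about 2000 RU). Compound at 1.0–50 µM was injected in 10 mM PIPES pH 7.4, 300 mM NaCl, 2% DMSO at 15 µL/min, 25 °C. Measured in triplicate; ka, kd and KD were derived from curve fits.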
# [11] = Inhibition of Hsp90-mediated [35S]His-tagged HRI maturation in heme-deficient reticulocyte lysate at 50 uM after 45 mins by SDS-PAGE and autoradiography; summary of the method: as §1
# Heat shock protein HSP90 [12] = biological target: T2, Heat shock protein HSP90; experiment: Inhibition of Hsp90 in human HeLa cells assessed as Raf degradation at 0.01 to 20 uM after 36 hrs by Western blot analysis; format: cell-based; summary of the method: as §4
# Heat shock protein HSP90 [13] = biological target: T2, Heat shock protein HSP90; experiment: Inhibition of Hsp90 in human HeLa cells assessed as Her2 degradation at 0.01 to 20 uM after 36 hrs by Western blot analysis; format: cell-based; summary of the method: as §4
# [14] = Inhibition of Hsp90-dependent refolding of luciferase in reticulocyte lysate by microplate reader
# [15] = biological target: T1, Hsp90 co-chaperone Cdc37 (Homo sapiens); settings: 50 uM
# Heat shock protein HSP90 [16] = biological target: T2, Heat shock protein HSP90; experiment: Binding affinity to human Hsp90 N-terminal domain (1 to 241) expressed in Escherichia coli DE-3 Star cells by SPR analysis in presence of 20 uM geldanamycin
# [17] = Effect on [35S]His-tagged HRI stability in heme-deficient reticulocyte lysate assessed as loss of [35S]His-tagged HRI at 50 uM after 45 mins by SDS-PAGE and autoradiography
# Heat shock protein HSP90 [18] = biological target: T2, Heat shock protein HSP90; experiment: Inhibition of Hsp90 in human MCF7 cells assessed as Her2 degradation after 36 hrs by Western blot analysis; format: cell-based; summary of the method: as §4
# Heat shock protein HSP90 [19] = biological target: T2, Heat shock protein HSP90; experiment: Inhibition of Hsp90 in human SKBR3 cells assessed as induction of Hsp90 expression after 36 hrs by Western blot analysis; format: cell-based; settings: SK-BR-3; summary of the method: as §4
# Heat shock protein HSP90 [20] = biological target: T2, Heat shock protein HSP90; experiment: Inhibition of Hsp90 in human MCF7 cells assessed as Raf degradation after 36 hrs by Western blot analysis; format: cell-based; summary of the method: as §4
# Heat shock protein HSP90 [21] = biological target: T2, Heat shock protein HSP90; experiment: Inhibition of Hsp90 in human SKBR3 cells assessed as induction of Hsp70 expression after 36 hrs by Western blot analysis; format: cell-based; settings: SK-BR-3; summary of the method: as §4
# Heat shock protein HSP90 [22] = biological target: T2, Heat shock protein HSP90; experiment: Inhibition of Hsp90 in human SKBR3 cells assessed as Her2 degradation after 36 hrs by Western blot analysis; format: cell-based; settings: SK-BR-3
# Summary of the method: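 SkBr3 cells (1×10^6 per dish) were attached overnight, then exposed to the compound for 36 h. […] Her2 was Western blotted from 1 µg extract protein, with actin as loading control.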
# Heat shock protein HSP90 [23] = biological target: T2, Heat shock protein HSP90; experiment: Inhibition of Hsp90 in human MCF7 cells assessed as Akt degradation after 36 hrs by Western blot analysis; format: cell-based; summary of the method: as §4
# Heat shock protein HSP90 [24] = biological target: T2, Heat shock protein HSP90; experiment: Inhibition of Hsp90 in human MCF7 cells assessed as induction of Hsp70 expression after 36 hrs by Western blot analysis; format: cell-based; summary of the method: as §4
# Heat shock protein HSP90 [25] = biological target: T2, Heat shock protein HSP90; experiment: Inhibition of Hsp90 in human SKBR3 cells assessed as Raf degradation after 36 hrs by Western blot analysis; format: cell-based; settings: SK-BR-3; summary of the method: as §4
# Heat shock protein HSP90 [26] = biological target: T2, Heat shock protein HSP90; experiment: Inhibition of Hsp90 in human SKBR3 cells assessed as Akt degradation after 36 hrs by Western blot analysis; format: cell-based; settings: SK-BR-3; summary of the method: as §4
# Heat shock protein HSP90 [27] = biological target: T2, Heat shock protein HSP90; experiment: Binding affinity to human Hsp90 N-terminal domain (1 to 241) expressed in Escherichia coli DE-3 Star cells by SPR analysis
# Heat shock protein HSP90 [28] = biological target: T2, Heat shock protein HSP90; experiment: Inhibition of Hsp90 in human MCF7 cells assessed as induction of Hsp90 expression after 36 hrs by Western blot analysis; format: cell-based; summary of the method: as §4
# Heat shock protein HSP90 [29] = biological target: T2, Heat shock protein HSP90; experiment: Binding affinity to human Hsp90 C-terminal domain (531 to 732) expressed in Escherichia coli DE-3cstar cells by SPR analysis
# Summary of the method: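 Hsp90 N-terminal (aa 1–241) or C-terminal (aa 531–732) domain was expressed in E. coli, Ni-NTA purified, His-tag TEV-cleaved, then gel-filtered and biotinylated for SPR. Analyte was injected in 10 mM PIPES pH 7.4, 300 mM NaCl, 2% DMSO at 15 µL/min, 25 °C. […] Triplicates; ka, kd and KD were derived from fits.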
# [30] = biological target: T1, Hsp90 co-chaperone Cdc37 (Homo sapiens); settings: 100 uM
# [31] = Inhibition of Hsp90-mediated [35S]His-tagged HRI maturation in heme-deficient reticulocyte lysate at 100 uM after 45 mins by SDS-PAGE and autoradiography; summary of the method: as §1
# [32] = Effect on [35S]His-tagged HRI stability in heme-deficient reticulocyte lysate assessed as loss of [35S]His-tagged HRI at 100 uM after 45 mins by SDS-PAGE and autoradiography
# [33] = Inhibition of Hsp90-mediated [35S]His-tagged HRI maturation in heme-deficient reticulocyte lysate at 4 mM after 45 mins by SDS-PAGE and autoradiography; summary of the method: as §2
# [34] = Effect on [35S]His-tagged HRI stability in heme-deficient reticulocyte lysate assessed as loss of [35S]His-tagged HRI at 4 mM after 45 mins by SDS-PAGE and autoradiography; summary of the method: as §2
compound,measurement,setting,value
CO[C@H]1[C@H](OC(=O)c2ccc(C)[nH]2)[C@H](O)[C@@H](Oc2ccc3c(O)c(NC(=O)c4c[nH]c(C(=O)Nc5c(O)c6ccc(O[C@H]7OC(C)(C)[C@@H](OC)[C@H](OC(=O)c8ccc(C)[nH]8)[C@@H]7O)c(C)c6oc5=O)c4C)c(=O)oc3c2C)OC1(C)C,Activity,[1],80%
same,inhibition,[2],Active
SODIUM MOLYBDATE,Activity,[3],Active
same,inhibition,[4],Active
same,Activity,[5],10%
COC1=C2C[C@@H](C)C[C@H](OC)[C@H](O)[C@@H](C)/C=C(\C)[C@H](OC(N)=O)[C@@H](OC)/C=C\C=C(/C)C(=O)NC(=CC1=O)C2=O,Activity,[6],0%
same,Activity,[7],Active
same,inhibition,[8],Active
CC(C)=CCC[C@]1(C)C=Cc2c(O)c3c(c(CC=C(C)C)c2O1)O[C@]12C(=C[C@@H]4C[C@H]1C(C)(C)O[C@@]2(C/C=C(/C)C(=O)O)C4=O)C3=O [GAMBOGIC ACID],GI50,SK-BR-3,800 nM
same,GI50,HeLa,1500 nM
same,inhibition,Heat shock protein HSP90 [9],Active
same,Kd,Heat shock protein HSP90 [10],9800 nM
same,inhibition,[11],inactive
same,inhibition,Heat shock protein HSP90 [12],Active
same,inhibition,Heat shock protein HSP90 [13],Active
same,IC50,[14],2000 nM
same,Activity,[15],inactive
same,Kd,Heat shock protein HSP90 [16],7000 nM
same,Activity,[17],10%
same,inhibition,Heat shock protein HSP90 [18],Dose-dependent effect
same,inhibition,Heat shock protein HSP90 [19],Dose-dependent effect
same,inhibition,Heat shock protein HSP90 [20],Dose-dependent effect
same,inhibition,Heat shock protein HSP90 [21],Dose-dependent effect
same,inhibition,Heat shock protein HSP90 [22],Dose-dependent effect
same,inhibition,Heat shock protein HSP90 [23],Dose-dependent effect
same,inhibition,Heat shock protein HSP90 [24],Dose-dependent effect
same,inhibition,Heat shock protein HSP90 [25],Dose-dependent effect
same,inhibition,Heat shock protein HSP90 [26],Dose-dependent effect
same,Kd,Heat shock protein HSP90 [27],7600 nM
same,inhibition,Heat shock protein HSP90 [28],Dose-dependent effect
same,Activity,Heat shock protein HSP90 [29],inactive
CC1=C(O)C(=O)C=C2C1=CC=C1[C@@]2(C)CC[C@@]2(C)[C@@H]3C[C@](C)(C(=O)O)CC[C@]3(C)CC[C@]12C [CELASTROL],IC50,[14],20000 nM
same,Activity,[30],inactive
same,inhibition,[31],Active
same,Activity,[32],40%
CO[C@@H]1[C@@H](OC(N)=O)[C@@H](O)[C@H](Oc2ccc3c(O)c(NC(=O)c4ccc(O)c(CC=C(C)C)c4)c(=O)oc3c2C)OC1(C)C,inhibition,[33],Active
same,Activity,[34],90%
